Measurements: ChEMBL document CHEMBL5331128, “Alicyclic Ring Size Variation of 4-Phenyl-2-naphthoic Acid Derivatives as P2Y14 Receptor Antagonists” (J Med Chem, 2023)
Active and inactive are the calls of the source.

Key:
[1] = molecular target: T1, P2Y purinoceptor 14 (Mus musculus, UniProt Q9ESG6); assay: (§1) Displacement of fluorescent tracer 4-(4-(1-(4-(1-(6-(3-carboxylato-4-(3-iminio-3H-xanthen-9-yl)benzamido)hexyl)-4,5-dihydro-1H-pyrrol-3-yl)butyl)piperidin-1-ium-4-yl)phenyl)-7-(4-(trifluoromethyl)phenyl)-2-naphthoate from mouse P2Y14R stably expressed in human HEK293 cells by flow cytometry; type: cell-based
T1 sequence (Q9ESG6 whole entry): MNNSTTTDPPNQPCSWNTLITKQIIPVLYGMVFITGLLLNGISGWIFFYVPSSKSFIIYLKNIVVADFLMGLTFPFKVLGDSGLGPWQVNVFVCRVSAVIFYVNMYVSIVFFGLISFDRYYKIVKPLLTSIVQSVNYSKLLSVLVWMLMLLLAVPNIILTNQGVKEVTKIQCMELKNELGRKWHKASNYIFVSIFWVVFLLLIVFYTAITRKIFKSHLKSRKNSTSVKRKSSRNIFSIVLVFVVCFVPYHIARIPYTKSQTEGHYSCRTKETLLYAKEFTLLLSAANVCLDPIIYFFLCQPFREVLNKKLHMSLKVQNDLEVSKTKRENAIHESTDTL
In short: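 Whole-cell competitive binding: CHO cells expressing hP2Y14R (or HEK-293 cells expressing mP2Y14R) incubated with AlexaFluor488-labelled antagonist tracer at 20 nM. […] Ki derived by dividing IC50 by 1.72.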

[2] = molecular target: Beta-3 adrenergic receptor (Homo sapiens, UniProt P13945); assay: Displacement of [125I]-Pindolol from human adrenergic beta3 receptor assessed as inhibition constant by radioligand displacement assay
[3] = Selectivity ratio, ratio of IC50 for displacement of fluorescent tracer 4-(4-(1-(4-(1-(6-(3-carboxylato-4-(3-iminio-3H-xanthen-9-yl)benzamido)hexyl)-4,5-dihydro-1H-pyrrol-3-yl)butyl)piperidin-1-ium-4-yl)phenyl)-7-(4-(trifluoromethyl)phenyl)-2-naphthoate from mouse P2Y14R stably expressed in human HEK293 cells to IC50 for displacement of fluorescent tracer 4-(4-(1-(4-(1-(6-(3-carboxylato-4-(3-iminio-3H-xanthen-9-yl)benzamido)hexyl)-4,5-dihydro-1H-pyrrol-3-yl)butyl)piperidin-1-ium-4-yl)phenyl)-7-(4-(trifluoromethyl)phenyl)-2-naphthoate from human P2Y14R stably expressed in CHO cells; type: cell-based
[4] = molecular target: Sigma non-opioid intracellular receptor 1 (Homo sapiens, UniProt Q99720); assay: Displacement of [3H]-Pentazocine from human sigma 1 receptor assessed as inhibition constant by radioligand displacement assay
[5] = molecular target: Histamine H1 receptor (Homo sapiens, UniProt P35367); assay: Displacement of [3H]-Pyrilamine from human histamine H1 receptor assessed as inhibition constant by radioligand displacement assay
[6] = molecular target: Sigma intracellular receptor 2 (Homo sapiens, UniProt Q5BJF2); assay: Displacement of [3H]-DTG from human sigma 2 receptor assessed as inhibition constant by radioligand displacement assay
[7] = molecular target: 5-hydroxytryptamine receptor 1B (Homo sapiens, UniProt P28222); assay: Displacement of [3H]-5-CT from human 5-HT1B receptor assessed as inhibition constant by radioligand displacement assay
[8] = Lipophilicity, log D of compound at pH 7.4 incubated for 20 hrs by HPLC analysis; type: physicochemical; settings: buffer
[9] = test system: Mus musculus; assay: Antiallodynic activity in CCI surgery neuropathic pain Hsd:ICR mouse model assessed as reversal of mechano-allodynia by measuring paw withdrawal threshold at 10 micromol/kg,ip and measured upto 5 days by von frey test; type: functional, organism-based; settings: dose 10.0 µmol/kg, time <= 5.0 day
In short: (§2)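 CCI neuropathic pain in adult male Hsd:ICR (CD-1) mice (20–30 g). Single i.p. injection on day 7 after sciatic nerve constriction, at peak pain. Vehicle 10% (Kolliphor HS 15:DMSO 5:95) in saline, 0.2 mL. Paw withdrawal threshold by von Frey filaments on ipsilateral and contralateral hindpaws. Mean ± SD; two-way ANOVA with Dunnett's test versus day 0 and day 7.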

[10] = test system: Mus musculus; assay: Antiallodynic activity in CCI surgery neuropathic pain Hsd:ICR mouse model assessed as reversal of mechano-allodynia by measuring paw withdrawal threshold at 10 micromol/kg,po and measured upto 6 hrs by von frey test; type: functional, organism-based; settings: dose 10.0 µmol/kg
In short: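 CCI neuropathic pain in adult male CD-1 mice. Single oral gavage dose of 10 μmol/kg on day 7 post-surgery. Vehicle 5% DMSO + 10% (Kolliphor HS 15:DMSO 5:95) in 0.5% methylcellulose, 0.2 mL. Von Frey paw withdrawal threshold on both hindpaws. Mean ± SD; two-way ANOVA with Dunnett's test.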

[11] = molecular target: T2, P2Y purinoceptor 14 (Homo sapiens, UniProt Q15391); assay: as §1, with “human” for “mouse”, “CHO” for “human HEK293”, “cells assessed as inhibition constant” for “cells”; type: cell-based
T2 sequence (Q15391 whole entry): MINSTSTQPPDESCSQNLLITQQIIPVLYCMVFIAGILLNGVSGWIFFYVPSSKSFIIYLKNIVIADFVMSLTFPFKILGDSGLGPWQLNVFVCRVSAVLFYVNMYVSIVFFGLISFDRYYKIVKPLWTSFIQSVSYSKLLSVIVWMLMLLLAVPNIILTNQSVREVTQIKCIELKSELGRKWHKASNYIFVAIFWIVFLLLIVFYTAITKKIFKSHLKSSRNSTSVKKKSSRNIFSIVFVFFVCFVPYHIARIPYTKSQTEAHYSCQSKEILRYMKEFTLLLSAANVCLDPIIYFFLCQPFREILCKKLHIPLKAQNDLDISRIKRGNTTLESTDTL
In short: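 Whole-cell competitive binding: CHO cells expressing hP2Y14R (or HEK-293 cells expressing mP2Y14R) incubated with AlexaFluor488-labelled antagonist tracer at 20 nM.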

[12] = Antagonist activity at chimpanzee P2Y14R stably expressed in human HEK cells assessed as inhibition of UDP-glucose induced Ca2+ signaling incubated for 20 mins by FLIPR analysis; type: cell-based; settings: Pan troglodytes, HEK293, 20 min
[13] = molecular target: T3, Alpha-2A adrenergic receptor (Homo sapiens, UniProt P08913); assay: Displacement of [3H]-Rauwolscine from human adrenergic alpha2A receptor assessed as inhibition constant by radioligand displacement assay
T3 sequence (P08913 whole entry): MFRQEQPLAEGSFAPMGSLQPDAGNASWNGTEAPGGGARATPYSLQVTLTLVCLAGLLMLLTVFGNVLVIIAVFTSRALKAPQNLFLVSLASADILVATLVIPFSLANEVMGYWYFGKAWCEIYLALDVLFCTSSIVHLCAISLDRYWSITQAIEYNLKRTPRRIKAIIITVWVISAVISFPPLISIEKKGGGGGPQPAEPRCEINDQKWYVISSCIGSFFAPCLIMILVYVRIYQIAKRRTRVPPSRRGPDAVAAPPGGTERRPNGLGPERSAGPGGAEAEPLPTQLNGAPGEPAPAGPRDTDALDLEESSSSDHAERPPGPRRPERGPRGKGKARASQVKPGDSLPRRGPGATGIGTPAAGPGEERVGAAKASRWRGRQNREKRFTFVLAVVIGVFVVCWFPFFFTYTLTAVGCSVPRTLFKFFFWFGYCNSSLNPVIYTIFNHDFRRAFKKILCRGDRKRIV

[14] = test system: Mus musculus; assay: Antiallodynic activity in CCI surgery neuropathic pain Hsd:ICR mouse model assessed as reversal of mechano-allodynia by measuring paw withdrawal threshold at 10 micromol/kg,ip and measured at 3 hrs by von frey test; type: functional, organism-based; settings: dose 10.0 µmol/kg; in short: as §2
[15] = molecular target: T4, Alpha-1B adrenergic receptor (Homo sapiens, UniProt P35368); assay: Displacement of [3H]-Prazosin from human adrenergic alpha1B receptor assessed as inhibition constant by radioligand displacement assay
T4 sequence (P35368 whole entry): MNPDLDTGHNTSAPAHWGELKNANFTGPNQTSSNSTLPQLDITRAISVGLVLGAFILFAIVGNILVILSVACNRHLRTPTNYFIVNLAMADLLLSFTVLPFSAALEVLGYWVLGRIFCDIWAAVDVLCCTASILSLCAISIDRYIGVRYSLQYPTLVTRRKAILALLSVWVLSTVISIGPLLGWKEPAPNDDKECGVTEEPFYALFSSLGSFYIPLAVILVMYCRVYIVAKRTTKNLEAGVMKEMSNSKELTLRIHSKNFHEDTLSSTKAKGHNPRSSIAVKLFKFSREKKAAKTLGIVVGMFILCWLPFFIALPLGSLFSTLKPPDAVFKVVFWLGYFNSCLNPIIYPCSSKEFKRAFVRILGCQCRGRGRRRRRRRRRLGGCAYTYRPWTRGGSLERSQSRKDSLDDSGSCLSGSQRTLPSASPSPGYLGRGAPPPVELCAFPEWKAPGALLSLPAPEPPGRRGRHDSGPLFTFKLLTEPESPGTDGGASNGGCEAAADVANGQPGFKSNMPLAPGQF

5-hydroxytryptamine receptor 1B, sequence (P28222 whole entry): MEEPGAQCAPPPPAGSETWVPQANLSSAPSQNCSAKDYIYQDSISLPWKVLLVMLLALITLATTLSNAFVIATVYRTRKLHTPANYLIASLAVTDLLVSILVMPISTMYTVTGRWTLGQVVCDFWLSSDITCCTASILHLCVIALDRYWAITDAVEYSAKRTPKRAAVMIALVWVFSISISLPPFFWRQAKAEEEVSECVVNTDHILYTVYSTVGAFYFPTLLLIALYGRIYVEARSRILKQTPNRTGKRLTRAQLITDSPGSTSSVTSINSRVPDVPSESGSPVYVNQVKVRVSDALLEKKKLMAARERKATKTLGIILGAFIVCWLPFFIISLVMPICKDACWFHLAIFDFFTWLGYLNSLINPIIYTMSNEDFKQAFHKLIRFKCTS
Sigma non-opioid intracellular receptor 1, sequence (Q99720 whole entry): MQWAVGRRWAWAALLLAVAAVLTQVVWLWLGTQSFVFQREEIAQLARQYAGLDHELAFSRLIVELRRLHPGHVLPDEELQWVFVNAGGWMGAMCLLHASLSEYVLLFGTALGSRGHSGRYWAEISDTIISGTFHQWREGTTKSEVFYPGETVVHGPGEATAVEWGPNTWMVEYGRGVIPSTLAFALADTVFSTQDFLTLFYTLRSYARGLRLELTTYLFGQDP
Beta-3 adrenergic receptor, sequence (P13945 whole entry): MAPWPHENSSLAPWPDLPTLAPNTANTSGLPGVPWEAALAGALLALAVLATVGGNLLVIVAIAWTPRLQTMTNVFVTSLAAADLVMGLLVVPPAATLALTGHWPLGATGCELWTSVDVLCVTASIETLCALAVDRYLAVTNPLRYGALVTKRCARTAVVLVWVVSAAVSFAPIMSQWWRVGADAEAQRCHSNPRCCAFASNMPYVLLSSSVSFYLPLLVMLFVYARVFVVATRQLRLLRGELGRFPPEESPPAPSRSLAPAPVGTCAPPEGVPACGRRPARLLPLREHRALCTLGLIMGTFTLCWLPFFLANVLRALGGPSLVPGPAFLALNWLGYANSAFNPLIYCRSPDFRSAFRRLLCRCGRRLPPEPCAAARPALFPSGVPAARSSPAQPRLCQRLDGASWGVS
Histamine H1 receptor, sequence (P35367 whole entry): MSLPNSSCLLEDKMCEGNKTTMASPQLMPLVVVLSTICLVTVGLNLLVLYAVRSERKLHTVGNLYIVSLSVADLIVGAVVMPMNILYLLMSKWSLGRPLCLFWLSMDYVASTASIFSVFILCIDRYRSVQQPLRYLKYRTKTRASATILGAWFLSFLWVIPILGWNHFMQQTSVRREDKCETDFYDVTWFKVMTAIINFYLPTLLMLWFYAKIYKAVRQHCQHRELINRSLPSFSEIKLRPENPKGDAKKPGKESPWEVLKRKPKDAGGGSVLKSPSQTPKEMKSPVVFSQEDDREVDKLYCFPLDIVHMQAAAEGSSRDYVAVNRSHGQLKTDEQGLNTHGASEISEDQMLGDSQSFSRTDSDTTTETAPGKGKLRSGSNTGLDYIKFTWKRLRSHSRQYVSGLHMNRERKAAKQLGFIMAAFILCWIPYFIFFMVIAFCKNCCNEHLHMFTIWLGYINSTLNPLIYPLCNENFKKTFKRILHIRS
Sigma intracellular receptor 2, sequence (Q5BJF2 whole entry): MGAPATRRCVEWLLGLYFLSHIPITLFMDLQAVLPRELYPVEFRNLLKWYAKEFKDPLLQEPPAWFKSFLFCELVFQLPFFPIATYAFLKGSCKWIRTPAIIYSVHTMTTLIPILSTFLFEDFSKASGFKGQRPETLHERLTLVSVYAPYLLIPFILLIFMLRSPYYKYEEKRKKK

IC50 [12] [nM] | Compound | IC50 [1] [nM] | Ki [2] [nM] | Ratio IC50 [3] | Ki [4] [nM] | Ki [5] [nM] | Ki [6] [nM] | Ki [7] [nM] | logD at 20 h [8] | Activity [9] | Activity [10] | Ki [11] [nM] | Ki [13] [nM] | Activity [14] | Ki [15] [nM]
– | O=C(O)c1cc(-c2ccc(C3CCCNCC3)cc2)c2ccc(-c3ccc(C(F)(F)F)cc3)cc2c1 (racemic) | 25.7 | 6600 | 2.68 | 890 | 2800 | 2800 | 4500 | 2.1 | Active | Active | 5.57 | – | – | –
6.3 | O=C(O)c1cc(-c2ccc(C3(O)CCNCC3)cc2)c2ccc(-c3ccc(C(F)(F)F)cc3)cc2c1 | – | – | – | – | – | – | – | – | – | – | – | – | – | –
– | O=C(O)c1cc(-c2ccc(C3(O)C[C@H]4CNC[C@@H]4C3)cc2)c2ccc(-c3ccc(C(F)(F)F)cc3)cc2c1 (racemic) | 6.78 | – | 0.715 | – | – | – | 5400 | 1.1 | Active | Active | 5.51 | 5700 | Active | 6400
